Laboratory results reported in ChEMBL document CHEMBL5576111, “N-Sulfonylphenoxazines as neuronal calcium ion channel blockers” (RSC Med Chem, 2024).

Columns and labels:
[1] = molecular target: Voltage-dependent N-type calcium channel subunit alpha-1B (Homo sapiens, UniProt Q00975); test: Inhibition of Cav2.2 in human SH-SY5Y cells assessed as inhibition of calcium influx preincubated 300 secs followed by addition of KCL/CaCl2 and measured for 300 secs in presence of Cav1 blocker nifedipine by calcium 6 dye based calcium influx assay; format: cell-based
In short: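 Native Cav2.2 in SH-SY5Y neuroblastoma cells seeded at 40000/well and grown 48 h at 37 °C, 5% CO2. Calcium 6 dye loading 30 min at 37 °C in HEPES buffer pH 7.4 with 0.1% BSA and 10 µM nifedipine. Compound added for 300 s, then 90 mM KCl/5 mM CaCl2, read 300 s (ex 470-495, em 515-575 nm). Top concentration 100 µM, 3-fold dilutions, 1% DMSO; cilnidipine control; n = 3.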

[2] = Stability in Sprague-Dawley rat plasma assessed as parent compound remaining at 150 uM measured after 24 hrs at 37 degreeC by HPLC analysis; format: ADME, cell-free; conditions: read-out: Stability
[3] = Metabolic stability in rat liver microsomes assessed intrinsic clearance per mg protein at 1 uM measured up to 60 mins in presence of NADPH by LC/HRMS analysis; format: ADME, Microsome; conditions: 1 h

Voltage-dependent N-type calcium channel subunit alpha-1B, sequence (Q00975 whole entry): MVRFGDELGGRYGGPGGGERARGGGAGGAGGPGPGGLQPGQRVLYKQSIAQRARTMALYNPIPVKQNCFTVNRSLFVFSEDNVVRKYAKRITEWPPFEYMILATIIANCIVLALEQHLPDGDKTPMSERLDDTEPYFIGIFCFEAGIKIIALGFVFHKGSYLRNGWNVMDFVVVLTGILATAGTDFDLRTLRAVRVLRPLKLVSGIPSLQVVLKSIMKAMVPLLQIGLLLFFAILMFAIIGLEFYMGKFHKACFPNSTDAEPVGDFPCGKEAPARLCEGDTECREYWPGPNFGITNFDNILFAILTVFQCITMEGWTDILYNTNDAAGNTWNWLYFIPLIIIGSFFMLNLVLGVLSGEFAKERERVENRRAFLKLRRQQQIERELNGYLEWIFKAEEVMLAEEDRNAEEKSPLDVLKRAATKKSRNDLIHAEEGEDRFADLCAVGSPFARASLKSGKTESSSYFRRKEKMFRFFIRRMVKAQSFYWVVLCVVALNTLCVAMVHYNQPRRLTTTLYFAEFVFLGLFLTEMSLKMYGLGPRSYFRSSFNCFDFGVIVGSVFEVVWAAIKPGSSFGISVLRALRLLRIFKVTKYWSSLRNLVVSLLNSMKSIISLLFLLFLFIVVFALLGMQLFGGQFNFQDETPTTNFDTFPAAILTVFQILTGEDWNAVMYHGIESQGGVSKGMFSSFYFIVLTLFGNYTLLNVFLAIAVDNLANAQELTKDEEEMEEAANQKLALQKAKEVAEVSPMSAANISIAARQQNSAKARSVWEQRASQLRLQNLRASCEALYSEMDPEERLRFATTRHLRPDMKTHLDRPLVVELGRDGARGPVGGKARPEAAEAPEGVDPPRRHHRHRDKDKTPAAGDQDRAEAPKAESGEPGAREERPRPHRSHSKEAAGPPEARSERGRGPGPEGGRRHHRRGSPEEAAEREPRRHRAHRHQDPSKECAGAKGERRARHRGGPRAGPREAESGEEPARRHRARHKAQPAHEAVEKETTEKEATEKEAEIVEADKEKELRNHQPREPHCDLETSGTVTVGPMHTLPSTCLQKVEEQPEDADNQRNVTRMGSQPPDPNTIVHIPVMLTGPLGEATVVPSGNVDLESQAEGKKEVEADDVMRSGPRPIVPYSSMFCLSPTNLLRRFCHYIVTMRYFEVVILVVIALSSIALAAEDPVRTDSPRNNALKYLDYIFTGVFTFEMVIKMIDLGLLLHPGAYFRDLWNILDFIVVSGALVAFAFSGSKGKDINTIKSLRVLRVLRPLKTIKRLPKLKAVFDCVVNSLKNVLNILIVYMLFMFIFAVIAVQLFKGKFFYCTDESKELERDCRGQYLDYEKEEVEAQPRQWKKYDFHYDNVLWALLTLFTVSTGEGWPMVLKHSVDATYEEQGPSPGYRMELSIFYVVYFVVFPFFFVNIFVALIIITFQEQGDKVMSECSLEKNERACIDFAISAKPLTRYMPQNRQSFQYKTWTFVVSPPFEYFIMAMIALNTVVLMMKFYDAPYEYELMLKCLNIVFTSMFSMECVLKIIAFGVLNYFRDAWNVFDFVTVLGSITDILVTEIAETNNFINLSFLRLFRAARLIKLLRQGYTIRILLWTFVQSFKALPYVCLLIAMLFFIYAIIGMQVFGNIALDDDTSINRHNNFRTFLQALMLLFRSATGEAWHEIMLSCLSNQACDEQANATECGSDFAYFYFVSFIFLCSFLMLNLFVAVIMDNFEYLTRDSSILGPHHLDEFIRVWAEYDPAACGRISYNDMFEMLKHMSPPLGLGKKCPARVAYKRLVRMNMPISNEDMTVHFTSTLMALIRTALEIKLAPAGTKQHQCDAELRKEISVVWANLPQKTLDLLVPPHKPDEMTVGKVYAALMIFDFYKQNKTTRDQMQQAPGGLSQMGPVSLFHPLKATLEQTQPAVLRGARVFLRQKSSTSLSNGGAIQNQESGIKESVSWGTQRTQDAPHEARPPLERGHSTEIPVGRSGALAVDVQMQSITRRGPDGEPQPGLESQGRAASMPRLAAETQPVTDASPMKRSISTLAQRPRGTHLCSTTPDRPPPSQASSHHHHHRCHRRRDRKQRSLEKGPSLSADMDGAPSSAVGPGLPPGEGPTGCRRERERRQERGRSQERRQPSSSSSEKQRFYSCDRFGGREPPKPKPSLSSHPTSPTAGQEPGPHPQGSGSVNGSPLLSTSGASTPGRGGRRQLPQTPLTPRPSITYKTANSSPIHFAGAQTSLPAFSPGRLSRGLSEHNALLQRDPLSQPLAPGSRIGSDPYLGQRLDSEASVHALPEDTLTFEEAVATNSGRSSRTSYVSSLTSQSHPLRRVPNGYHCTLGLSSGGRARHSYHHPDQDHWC

Row | Compound | IC50 [1] | remaining at 24 h, 150 µM [2] | CLint [3]
1 | O=C(O)C(F)(F)F.O=S(=O)(c1ccc(OCCCN2CCOCC2)cc1)N1c2ccccc2Oc2ccccc21 | 29 µM | > 90% | 239 µL/min/mg
2 | CN(C)CCCOc1ccc(S(=O)(=O)N2c3ccccc3Oc3ccccc32)cc1.O=C(O)C(F)(F)F | 4.3 µM | > 90% | 105 µL/min/mg
3 | CN(C)CCCN(C)c1ccc(S(=O)(=O)N2c3ccccc3Oc3ccccc32)cc1 | 18.7 µM |  | 
4 | O=C(O)C(F)(F)F.O=S(=O)(c1ccc(OCCCN2CCCC2)cc1)N1c2ccccc2Oc2ccccc21 | 8 µM | > 90% | 83 µL/min/mg
5 | CNCCCOc1ccc(S(=O)(=O)N2c3ccccc3Oc3ccccc32)cc1.O=C(O)C(F)(F)F | 4.6 µM | 73% | 34 µL/min/mg
6 | O=C(O)C(F)(F)F.O=S(=O)(c1ccc(OCCCn2ccnc2)cc1)N1c2ccccc2Oc2ccccc21 | 48.7 µM | > 90% | 132 µL/min/mg
7 | O=C(O)C(F)(F)F.O=S(=O)(c1ccc(OCCCN2CCCCC2)cc1)N1c2ccccc2Oc2ccccc21 | 7.6 µM | > 90% | 97 µL/min/mg
8 | O=S(=O)(c1ccc(NC2CCNCC2)cc1)N1c2ccccc2Oc2ccccc21 | 19.9 µM |  | 

Now from value to compound, other results behind:

Row | IC50 [1] | Compound | remaining at 24 h, 150 µM [2] | CLint [3]
9 | 20.8 µM | O=S(=O)(c1ccc(NCCCN2CCOCC2)cc1)N1c2ccccc2Oc2ccccc21 |  | 
10 | 13.7 µM | O=S(=O)(c1ccc(NCCCn2ccnc2)cc1)N1c2ccccc2Oc2ccccc21 |  | 
11 | 172 µM | COCCCOc1ccc(S(=O)(=O)N2c3ccccc3Oc3ccccc32)cc1 |  | 
12 | 10.9 µM | CNCCCNc1ccc(S(=O)(=O)N2c3ccccc3Oc3ccccc32)cc1 |  | 
13 | 4.4 µM | O=S(=O)(c1ccc(NCCCN2CCCC2)cc1)N1c2ccccc2Oc2ccccc21 |  | 
14 | 9.1 µM | CN(C)CCCNc1ccc(S(=O)(=O)N2c3ccccc3Oc3ccccc32)cc1 |  | 
15 | 15.2 µM | O=S(=O)(c1ccc(NCCCN2CCCCC2)cc1)N1c2ccccc2Oc2ccccc21 |  | 
